This is an account of results in ChEMBL document CHEMBL4513216, “Probing the Open Global Health Chemical Diversity Library for Multistage-Active Starting Points for Next-Generation Antimalarials” (ACS Infect Dis, 2020).

The nature of this data set: Toxicity liver stage against HepG2, at 10uM. Type of data set: cell-based. Also noted: test concentration 10 uM, cell line HepG2-A16-CD81EGFP. Particulars: human, HepG2-A16-CD81EGFP cells; read-out: INHIBITION
In a few lines: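 Uninfected HepG2-A16-CD81EGFP cells, 3 × 10^3 per well, 1536-well, plated on prespotted compound at 10 μM final, parasite-free screening media added to match infected plates; puromycin 10 μM positive, DMSO 0.5% negative; run in parallel with 48 h PbLuc assay at 37 °C, 5% CO2; viability by CellTiter-Glo luminescence, normalized to controls.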
`CN1CCCC1c1cncc(C(=O)NCCN2CCCCC2)n1` (stereo unspecified): the cytotoxicity at 10 µM is 0.388%.

For `Cc1cc(CC(=O)NC2CCCN(Cc3ccccc3)C2=O)n[nH]1` (stereo unspecified), the cytotoxicity at 10 µM was determined as 3.5%.

For the molecule `O=C(Cc1ccsc1)N1CCCC(c2n[nH]c3ncccc23)C1` (stereo unspecified), the cytotoxicity at 10 µM is -6.8%.

As for `OCCOCc1ncn2c1CN(Cc1cccs1)CCC2`, the cytotoxicity at 10 µM was -82.9%.

Turning to `Cc1cccc(-c2nc(CNC3CCc4nc(C)nn4C3)no2)c1` (stereo unspecified), the cytotoxicity at 10 µM is -4.3%.

`CCc1nc(C2CCCN2C(=O)CCc2nc(C(C)(C)C)no2)no1` (stereo unspecified): the cytotoxicity at 10 µM was -0.819%.

For `CC(C)c1nnc(CN(C)C(c2ccc(F)cc2)c2cccnc2)o1` (stereo unspecified), the cytotoxicity at 10 µM was found to be 4.11%.

In the case of `O=C(c1cnccn1)N1C[C@@H]2CCN(c3cnccn3)C[C@@H]2C1`, the cytotoxicity at 10 µM is -100%.

With `O=C1CC(c2ccc(C(F)(F)F)cc2)c2c(n3ccsc3nc2=O)N1` (stereo unspecified), the cytotoxicity at 10 µM was -1.4%.

Take `Cc1nccn1CCN(C)C(=O)c1cn(-c2ccccc2)nn1`: the cytotoxicity at 10 µM is -0.651%.

With `CCc1nncn1CCNC(=O)N1CCCC(Cc2nccn2C)C1` (stereo unspecified), the cytotoxicity at 10 µM was determined as 0.548%.

Consider `CN(C)CCN1CCOCC2(C1)CN(Cc1ccsc1)CCO2` (stereo unspecified), for which the cytotoxicity at 10 µM is -0.439%.

Consider `CC(C)(C)c1cnc(CN2CCCC2Cn2cccn2)o1` (stereo unspecified), for which the cytotoxicity at 10 µM is -9.6%.

With `COCCN1C(=O)[C@@H]2CC[C@H]1CN(Cc1nnc(C3CC3)o1)C2`, the cytotoxicity at 10 µM was 11.6%.

As for `CCc1nsc(N2CCn3c(nnc3C(F)(F)F)C2)n1`, the cytotoxicity at 10 µM is -0.657%.

In the case of `Cc1nc(C)c(C(=O)NCCNc2ncccc2C(F)(F)F)s1`, the cytotoxicity at 10 µM is -3.08%.

Consider `CC(C)Cc1nnc(NCc2ccsc2)o1`, for which the cytotoxicity at 10 µM was -0.699%.

Regarding `Cc1ccc(OCCN(C)C(C)c2cccc(S(N)(=O)=O)c2)cc1` (stereo unspecified), the cytotoxicity at 10 µM was -29.3%.

For the molecule `CC(NC(=O)Nc1ccc(-n2cncn2)cc1)C(=O)NC(C)(C)C` (stereo unspecified), the cytotoxicity at 10 µM amounted to 3.92%.

As for `CC(CNC(=O)c1cccnc1O)Cn1cccn1` (stereo unspecified), the cytotoxicity at 10 µM was determined as 0.144%.

For the molecule `Cc1nn(C2CCS(=O)(=O)C2)c(O)c1Cc1ccc(Br)cc1` (stereo unspecified), the cytotoxicity at 10 µM is -41.6%.

With `CCCc1nc(C)c(C(=O)NCCN2CCOCC2)s1`, the cytotoxicity at 10 µM was -7.75%.

In the case of `Brc1cc(CNCc2nnc3n2CCC3)cs1`, the cytotoxicity at 10 µM is -6.22%.

As to `O=C(c1csc(-c2ncccn2)n1)N1CCN(C2CCCC2)CC1`, the cytotoxicity at 10 µM was 4.87%.

Take `Cc1cccnc1CC(C)NC1Cc2ccccc2C1` (stereo unspecified): the cytotoxicity at 10 µM is 4.69%.

`O=C(NCc1ccccn1)[C@]12COC[C@H]1CN(Cc1ccccc1F)C2`: the cytotoxicity at 10 µM was found to be 6.81%.

In the case of `CS(=O)(=O)N1CCCC1c1ccnc2nccn12` (stereo unspecified), the cytotoxicity at 10 µM was -2.62%.

For the molecule `CCc1c(C(=O)N2CCC3(CC(=O)NC3=O)C2)csc1C` (stereo unspecified), the cytotoxicity at 10 µM turned out to be 1.62%.

On to `CCn1cc(NC(=O)C2CCN(Cc3nc(C)c(C)s3)CC2)cn1`, for which the cytotoxicity at 10 µM was 6.37%.

For `CCOc1ccc(C(=O)N2CCN(c3nccn3C)CC2)cc1`, the cytotoxicity at 10 µM worked out at 5.89%.

Turning to `O=S(=O)(c1ccccc1)N1CCCCC1c1cc[nH]n1` (stereo unspecified), the cytotoxicity at 10 µM turned out to be 7.65%.

In the case of `COc1ccc(Cl)cc1CC(=O)N1CCN(CCO)CC1`, the cytotoxicity at 10 µM was -9.51%.

Take `CC(=O)N1CCOC(c2cc(N3CC(O)C3)nc(C)n2)C1` (stereo unspecified): the cytotoxicity at 10 µM is 3.16%.

Take `CCc1n[nH]c(C2CN(C(=O)c3ncoc3CC)CCO2)n1` (stereo unspecified): the cytotoxicity at 10 µM was found to be 0.567%.

Regarding `Cc1nc(NCc2noc(C3CCCO3)n2)c2sccc2n1` (stereo unspecified), the cytotoxicity at 10 µM amounted to 50.2%.

As for `Cc1nn(C)c(C)c1C1CCCN1C(=O)c1cnccn1` (stereo unspecified), the cytotoxicity at 10 µM was -15.7%.

Regarding `Cc1ccc(Nc2ncnc3c2CCN(CC2CCOC2)CC3)cc1` (stereo unspecified), the cytotoxicity at 10 µM was determined as 5.32%.

For the molecule `Cc1nc(C2CCCN2C(=O)CCCOc2cccc(F)c2)no1` (stereo unspecified), the cytotoxicity at 10 µM turned out to be 5.09%.

Turning to `CCC(CNC1CCN(C(C)=O)CC1)Oc1cccc(C)c1` (stereo unspecified), the cytotoxicity at 10 µM was 6.42%.

Regarding `COCc1ccccc1CNCc1c(C(C)C)nn(C)c1N(C)C`, the cytotoxicity at 10 µM is -7.83%.

With `COCC(=O)N1CCC2(CC1)COc1ccccc1S(=O)(=O)N(C)C2`, the cytotoxicity at 10 µM came out at 9.7%.

On to `O=C(Cc1ccsc1)N1CCC(n2nc(-c3ccco3)ccc2=O)CC1`, for which the cytotoxicity at 10 µM is -8.98%.

For the molecule `CNc1snc(C)c1C(=O)N1CCCC(n2nc(C)cc2C)C1` (stereo unspecified), the cytotoxicity at 10 µM was -2.74%.

`Cc1cc(C2CCCN(C(=O)COc3cc(C)on3)C2)n[nH]1` (stereo unspecified): the cytotoxicity at 10 µM was -3.87%.

With `CN(Cc1coc(-c2ccccc2)n1)CC1CCCN1c1cccnn1` (stereo unspecified), the cytotoxicity at 10 µM is -10.4%.

In the case of `O=C(Nc1nnn[nH]1)c1ccc(-n2cccc2)c(F)c1`, the cytotoxicity at 10 µM is -1.63%.

Consider `COc1ccc(N(c2ccc(OC)cc2)c2ccc(C(=O)O)s2)cc1`, for which the cytotoxicity at 10 µM turned out to be 18.5%.

`COc1ccccc1CN(CC1CCCO1)C(=O)c1ccc(F)cn1` (stereo unspecified): the cytotoxicity at 10 µM is -3.85%.

For the molecule `COCc1ccccc1C(=O)N1CCn2c(nnc2C(C)C)C1`, the cytotoxicity at 10 µM came out at 2.91%.

Regarding `CS(=O)(=O)N1CCC(C(=O)N2CCC(Cn3cccn3)CC2)CC1`, the cytotoxicity at 10 µM was -10.2%.

In the case of `Cc1nnc(CN(C)C2CCN(Cc3nc4ccccc4n3C)C2)o1` (stereo unspecified), the cytotoxicity at 10 µM was -10.1%.

As for `COc1ccc(CN2C[C@@H]3CN(CCO)C[C@@H]3C2=O)cc1`, the cytotoxicity at 10 µM was determined as 9.27%.

For the molecule `COCC(=O)Nc1ccc(-c2noc([C@@H]3CCCN3C(C)C)n2)cn1`, the cytotoxicity at 10 µM worked out at 0.994%.

For `CN1CCN(c2ncnc3c2CCN(Cc2nccn2C)CC3)CC1`, the cytotoxicity at 10 µM is -130%.

For `COCCNC(=O)[C@H]1CN(Cc2cccs2)C[C@H]2OCC[C@@H]12`, the cytotoxicity at 10 µM was 4%.

As for `Cc1nc(C)c(C(=O)N2C[C@@H](C(=O)O)[C@H](C3CC3)C2)s1`, the cytotoxicity at 10 µM turned out to be 7.53%.

Turning to `Cc1ccc(C(CNC(=O)Nc2cn[nH]c2)N2CCOCC2)o1` (stereo unspecified), the cytotoxicity at 10 µM is -24.8%.

Turning to `Cc1csc(S(=O)(=O)N2CCN(C)C3(CCC(=O)N(C)CC3)C2)c1` (stereo unspecified), the cytotoxicity at 10 µM turned out to be 1.67%.

Take `CC(C)(C)c1nc(CN2CCC(c3ccnn3CCO)CC2)no1`: the cytotoxicity at 10 µM is -5.22%.

For `CNc1nc(C(=O)NCc2cccnc2N(C)C)cs1`, the cytotoxicity at 10 µM was -7.57%.

For the molecule `Cc1noc(C)c1C(C)NC(=O)N1CCC(NC(=O)c2ccsc2)CC1` (stereo unspecified), the cytotoxicity at 10 µM was found to be 7.07%.

Turning to `Cc1ccc(CNC(=O)N2CCN(C(C)c3cccnc3)CC2)cn1` (stereo unspecified), the cytotoxicity at 10 µM was -2.11%.

Consider `N#Cc1cn(CCN2CCc3ccccc3C2)c(=O)[nH]c1=O`, for which the cytotoxicity at 10 µM was 4.47%.

For `CN(C)c1cc(CNC(=O)c2ccc(O)nc2)ccn1`, the cytotoxicity at 10 µM is -16%.

As to `CCOCCNS(=O)(=O)c1cc(C)c2nc(O)cc(C)c2c1`, the cytotoxicity at 10 µM is -4.77%.

Regarding `CC1(C)CC2(CCO1)NC(=O)c1cc(Br)ccc1-n1nnnc12` (stereo unspecified), the cytotoxicity at 10 µM worked out at 5.97%.

With `O=C1[C@@H]2CCN(Cc3ccoc3)C[C@@H]2OCCN1Cc1cccc(F)c1`, the cytotoxicity at 10 µM is -98.2%.

Take `Cc1ccc(C)c(OC2CCN(C(=O)c3ccc(O)nc3)CC2)c1`: the cytotoxicity at 10 µM came out at 3.23%.

Regarding `Cc1cc(NC(=O)C2CCN(c3nnc(C)c(C)c3C#N)CC2)no1`, the cytotoxicity at 10 µM was -4.11%.

For `O=C(NCC(O)(c1ccco1)C1CC1)c1ccccc1F` (stereo unspecified), the cytotoxicity at 10 µM is -1.16%.

On to `O=C(NCC(=O)N1CCN(c2ccccc2)CC1)c1sccc1C1CC1`, for which the cytotoxicity at 10 µM is -151%.
